In ChEMBL document CHEMBL1949510, “Design and synthesis of 6,6-fused heterocyclic amides as raf kinase inhibitors” (Bioorg Med Chem Lett, 2012):

Assays:
[1] = Apparent permeability from apical to basolateral side in human Caco2 cells; assay type: ADME, cell-based; conditions: Caco-2
[2] = molecular target: T1, Serine/threonine-protein kinase B-raf (Homo sapiens, UniProt P15056, V600E); experiment: Inhibition of N-terminus His6-tagged Braf V600E mutant expressed in insect Sf9 cells assessed as Mek phosphorylation after 2 hrs by ELISA
Method in brief: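 Biochemical assay with the purified BrafV600E kinase domain, not the full-length protein.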

[3] = molecular target: T1, Serine/threonine-protein kinase B-raf; experiment: Inhibition of Braf V600E mutant-mediated Erk phosphorylation in human SK-MEL-28 cells after 4 hrs by Western blot analysis; assay type: cell-based
[4] = Solubility of the compound at pH 7; assay type: physicochemical; conditions: buffer
[5] = molecular target: T2, Receptor-type tyrosine-protein kinase FLT3 (Homo sapiens, UniProt P36888); experiment: Inhibition of Flt3
T2 sequence (P36888 whole entry): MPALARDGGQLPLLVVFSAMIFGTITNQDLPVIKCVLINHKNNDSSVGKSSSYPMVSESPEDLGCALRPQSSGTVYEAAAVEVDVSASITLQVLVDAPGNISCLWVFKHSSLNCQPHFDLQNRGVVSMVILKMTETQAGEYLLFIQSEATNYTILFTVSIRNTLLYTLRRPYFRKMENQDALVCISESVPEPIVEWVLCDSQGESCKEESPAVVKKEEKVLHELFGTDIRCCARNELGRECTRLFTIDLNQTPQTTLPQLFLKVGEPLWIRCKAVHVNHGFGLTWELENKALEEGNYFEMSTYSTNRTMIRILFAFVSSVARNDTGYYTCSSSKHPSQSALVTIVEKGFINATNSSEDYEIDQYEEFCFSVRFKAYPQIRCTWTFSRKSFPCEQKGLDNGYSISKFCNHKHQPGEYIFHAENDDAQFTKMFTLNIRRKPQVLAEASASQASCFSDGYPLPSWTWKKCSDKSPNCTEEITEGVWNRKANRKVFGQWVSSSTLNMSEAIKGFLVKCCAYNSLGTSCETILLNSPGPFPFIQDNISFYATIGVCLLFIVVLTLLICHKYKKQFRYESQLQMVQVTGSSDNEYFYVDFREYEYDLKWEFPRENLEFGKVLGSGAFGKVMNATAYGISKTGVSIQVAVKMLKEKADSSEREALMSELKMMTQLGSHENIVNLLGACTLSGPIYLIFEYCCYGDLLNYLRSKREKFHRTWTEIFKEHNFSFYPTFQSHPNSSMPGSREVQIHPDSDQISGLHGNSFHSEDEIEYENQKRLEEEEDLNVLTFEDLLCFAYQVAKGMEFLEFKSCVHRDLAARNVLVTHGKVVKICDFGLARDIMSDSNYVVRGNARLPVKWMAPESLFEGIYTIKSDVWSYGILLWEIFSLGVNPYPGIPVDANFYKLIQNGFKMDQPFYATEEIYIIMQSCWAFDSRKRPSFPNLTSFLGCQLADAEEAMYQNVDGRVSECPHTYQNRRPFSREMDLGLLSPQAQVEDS
Method in brief: (§1)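 Selectivity profiling panel of 50 kinases spanning RTKs, STKs, TKs and AGC kinases.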

[6] = molecular target: Tyrosine-protein kinase ABL1 (Homo sapiens, UniProt P00519); experiment: Inhibition of cABL; method in brief: as §1
[7] = molecular target: Macrophage colony-stimulating factor 1 receptor (Homo sapiens, UniProt P07333); experiment: Inhibition of CSFR1; method in brief: as §1
[8] = molecular target: Vascular endothelial growth factor receptor 2 (Homo sapiens, UniProt P35968); experiment: Inhibition of KDR; method in brief: as §1
[9] = Oral bioavailability in mouse at 20 mg/kg administered as single dose; assay type: ADME, organism-based; conditions: in vivo
[10] = tested on: Mus musculus; experiment: Volume of distribution in mouse at 20 mg/kg, po administered as single dose; assay type: ADME, organism-based; design: dose 20 mg/kg, route oral; conditions: in vivo
[11] = Half life in mouse at 20 mg/kg, po administered as single dose; assay type: ADME, organism-based; design: dose 20 mg/kg, route oral; conditions: in vivo
[12] = Clearance in mouse at 20 mg/kg, po administered as single dose; assay type: ADME, organism-based; design: dose 20 mg/kg, route oral; conditions: in vivo

Macrophage colony-stimulating factor 1 receptor, sequence (P07333 whole entry): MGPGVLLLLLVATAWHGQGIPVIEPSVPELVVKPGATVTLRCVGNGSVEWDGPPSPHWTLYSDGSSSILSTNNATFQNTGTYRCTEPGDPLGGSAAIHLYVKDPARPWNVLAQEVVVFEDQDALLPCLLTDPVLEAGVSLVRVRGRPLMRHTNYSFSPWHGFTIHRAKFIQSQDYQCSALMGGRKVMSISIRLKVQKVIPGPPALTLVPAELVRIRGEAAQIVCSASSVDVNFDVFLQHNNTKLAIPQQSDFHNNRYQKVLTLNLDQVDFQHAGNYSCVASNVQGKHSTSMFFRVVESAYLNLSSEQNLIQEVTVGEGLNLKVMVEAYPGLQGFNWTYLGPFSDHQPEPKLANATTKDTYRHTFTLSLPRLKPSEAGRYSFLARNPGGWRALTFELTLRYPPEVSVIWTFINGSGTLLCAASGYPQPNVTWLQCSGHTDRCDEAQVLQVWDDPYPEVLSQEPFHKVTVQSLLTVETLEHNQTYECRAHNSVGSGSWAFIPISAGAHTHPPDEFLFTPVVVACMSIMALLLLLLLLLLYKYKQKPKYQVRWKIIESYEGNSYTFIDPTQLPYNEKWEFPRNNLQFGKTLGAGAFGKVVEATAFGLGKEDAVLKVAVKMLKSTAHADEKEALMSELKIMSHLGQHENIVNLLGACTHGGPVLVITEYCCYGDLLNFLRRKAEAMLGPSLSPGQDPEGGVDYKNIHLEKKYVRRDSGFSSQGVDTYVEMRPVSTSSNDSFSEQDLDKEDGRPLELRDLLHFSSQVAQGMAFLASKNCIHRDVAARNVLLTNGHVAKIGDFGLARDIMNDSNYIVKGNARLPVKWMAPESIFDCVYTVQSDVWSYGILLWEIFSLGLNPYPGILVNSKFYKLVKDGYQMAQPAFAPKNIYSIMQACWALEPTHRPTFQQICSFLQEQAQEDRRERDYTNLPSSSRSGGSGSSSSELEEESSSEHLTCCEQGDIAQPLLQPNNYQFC
Tyrosine-protein kinase ABL1, sequence (P00519 whole entry): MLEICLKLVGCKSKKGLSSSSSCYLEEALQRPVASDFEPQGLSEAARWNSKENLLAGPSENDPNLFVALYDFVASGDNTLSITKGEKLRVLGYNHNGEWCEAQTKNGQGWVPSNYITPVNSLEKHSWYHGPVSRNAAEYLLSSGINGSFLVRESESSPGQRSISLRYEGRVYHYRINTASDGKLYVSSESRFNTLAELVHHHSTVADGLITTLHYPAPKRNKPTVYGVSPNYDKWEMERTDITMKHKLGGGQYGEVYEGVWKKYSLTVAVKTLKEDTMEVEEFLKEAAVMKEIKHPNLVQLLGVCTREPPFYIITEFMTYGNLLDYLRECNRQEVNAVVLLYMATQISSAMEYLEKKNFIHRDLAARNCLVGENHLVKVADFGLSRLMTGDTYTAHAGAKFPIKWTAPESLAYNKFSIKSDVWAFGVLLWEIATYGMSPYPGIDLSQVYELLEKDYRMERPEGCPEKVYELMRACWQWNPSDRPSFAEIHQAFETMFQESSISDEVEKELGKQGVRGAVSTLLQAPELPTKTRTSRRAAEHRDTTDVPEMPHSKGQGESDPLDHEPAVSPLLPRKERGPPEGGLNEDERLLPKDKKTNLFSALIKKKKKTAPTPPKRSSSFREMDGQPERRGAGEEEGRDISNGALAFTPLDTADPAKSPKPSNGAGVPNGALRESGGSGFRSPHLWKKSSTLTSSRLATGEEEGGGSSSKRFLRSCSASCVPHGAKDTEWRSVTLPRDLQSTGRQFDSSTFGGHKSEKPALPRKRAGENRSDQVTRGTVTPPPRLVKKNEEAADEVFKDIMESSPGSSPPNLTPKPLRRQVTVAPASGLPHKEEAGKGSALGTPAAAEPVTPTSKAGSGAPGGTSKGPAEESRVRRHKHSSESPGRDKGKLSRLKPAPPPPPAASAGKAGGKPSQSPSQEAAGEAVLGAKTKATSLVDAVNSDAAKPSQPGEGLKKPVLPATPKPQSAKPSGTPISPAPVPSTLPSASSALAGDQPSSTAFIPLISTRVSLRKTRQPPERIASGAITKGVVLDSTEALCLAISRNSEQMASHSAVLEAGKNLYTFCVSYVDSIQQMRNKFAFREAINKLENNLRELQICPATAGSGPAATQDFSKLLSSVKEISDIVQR
T1 sequence (P15056 2-766 V600E limits assumed): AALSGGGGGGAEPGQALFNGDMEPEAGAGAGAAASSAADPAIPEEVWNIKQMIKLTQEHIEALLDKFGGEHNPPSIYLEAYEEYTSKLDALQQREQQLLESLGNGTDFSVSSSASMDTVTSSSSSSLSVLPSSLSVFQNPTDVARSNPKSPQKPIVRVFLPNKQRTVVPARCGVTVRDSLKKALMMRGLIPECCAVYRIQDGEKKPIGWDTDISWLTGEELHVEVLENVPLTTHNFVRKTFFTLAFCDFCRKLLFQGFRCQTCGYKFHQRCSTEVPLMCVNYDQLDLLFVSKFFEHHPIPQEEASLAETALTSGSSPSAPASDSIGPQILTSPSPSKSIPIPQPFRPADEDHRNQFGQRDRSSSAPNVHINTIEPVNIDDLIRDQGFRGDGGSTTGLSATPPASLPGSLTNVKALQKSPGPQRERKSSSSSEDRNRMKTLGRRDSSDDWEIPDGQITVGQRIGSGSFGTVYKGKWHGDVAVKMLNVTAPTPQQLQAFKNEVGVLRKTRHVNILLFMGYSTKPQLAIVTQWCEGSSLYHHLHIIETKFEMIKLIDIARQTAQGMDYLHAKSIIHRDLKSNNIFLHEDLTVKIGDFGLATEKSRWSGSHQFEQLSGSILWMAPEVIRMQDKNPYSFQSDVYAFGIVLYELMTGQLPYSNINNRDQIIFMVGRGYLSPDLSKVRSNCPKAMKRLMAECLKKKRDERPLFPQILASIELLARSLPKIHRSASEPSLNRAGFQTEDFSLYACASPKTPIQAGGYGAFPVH
Vascular endothelial growth factor receptor 2, sequence (P35968 whole entry): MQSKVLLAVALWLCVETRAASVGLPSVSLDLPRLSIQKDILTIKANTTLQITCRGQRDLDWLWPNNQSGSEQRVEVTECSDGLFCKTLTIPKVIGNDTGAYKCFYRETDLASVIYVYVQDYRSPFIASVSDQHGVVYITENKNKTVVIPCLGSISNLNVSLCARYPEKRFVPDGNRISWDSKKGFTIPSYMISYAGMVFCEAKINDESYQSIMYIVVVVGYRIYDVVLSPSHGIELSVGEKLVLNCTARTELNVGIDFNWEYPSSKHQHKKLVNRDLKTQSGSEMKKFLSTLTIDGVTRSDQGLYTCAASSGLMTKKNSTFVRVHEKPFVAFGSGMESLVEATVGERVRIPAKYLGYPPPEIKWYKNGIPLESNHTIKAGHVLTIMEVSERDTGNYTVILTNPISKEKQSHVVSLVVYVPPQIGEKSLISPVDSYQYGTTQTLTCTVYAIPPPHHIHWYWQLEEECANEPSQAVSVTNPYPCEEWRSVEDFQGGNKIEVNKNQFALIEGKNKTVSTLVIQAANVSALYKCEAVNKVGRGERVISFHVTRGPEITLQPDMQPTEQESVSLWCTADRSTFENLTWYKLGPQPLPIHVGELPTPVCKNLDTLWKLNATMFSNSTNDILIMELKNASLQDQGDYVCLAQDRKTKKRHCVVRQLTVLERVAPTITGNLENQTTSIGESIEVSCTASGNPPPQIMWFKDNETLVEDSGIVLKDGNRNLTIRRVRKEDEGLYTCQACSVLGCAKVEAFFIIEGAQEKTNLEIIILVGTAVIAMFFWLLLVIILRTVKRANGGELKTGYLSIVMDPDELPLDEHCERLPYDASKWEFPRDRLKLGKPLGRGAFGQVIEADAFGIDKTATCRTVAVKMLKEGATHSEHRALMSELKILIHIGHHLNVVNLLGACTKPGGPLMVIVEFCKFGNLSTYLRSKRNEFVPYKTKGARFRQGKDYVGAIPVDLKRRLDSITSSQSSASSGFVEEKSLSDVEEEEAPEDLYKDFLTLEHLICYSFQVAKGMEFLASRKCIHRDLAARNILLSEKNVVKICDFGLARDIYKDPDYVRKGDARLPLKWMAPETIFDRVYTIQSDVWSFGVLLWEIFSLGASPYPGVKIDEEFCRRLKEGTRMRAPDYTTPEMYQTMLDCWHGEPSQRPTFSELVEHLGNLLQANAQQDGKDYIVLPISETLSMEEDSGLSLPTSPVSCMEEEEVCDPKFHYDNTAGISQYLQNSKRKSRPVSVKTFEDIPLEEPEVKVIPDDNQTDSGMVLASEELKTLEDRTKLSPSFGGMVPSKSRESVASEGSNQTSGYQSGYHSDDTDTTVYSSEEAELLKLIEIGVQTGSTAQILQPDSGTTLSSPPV

Structure (SMILES)	Papp A→B [1] [nm/s]	IC50 [2] [µM]	EC50 [3] [µM]	solubility [4] [µM]	IC50 [5] [µM]	IC50 [6] [µM]	IC50 [7] [µM]	IC50 [8] [µM]	bioavailability [9] [%]	Vd [10] [L/kg]	half-life [11] [h]	CL/F [12] [L/h/kg]
CNC(=O)c1cc(Oc2ccc3nc(Nc4ccccc4Br)ncc3c2)ccn1	< 10	24	> 10	< 1								
CCc1ccccc1Nc1ncc2cc(Oc3ccnc(C(=O)NC)c3)ccc2n1	< 10	1.3	> 10	< 1								
CNC(=O)c1cc(Oc2ccc3nc(Nc4ccccc4Oc4ccccc4)ncc3c2)ccn1	< 10	5.3	> 10	< 1								
CNC(=O)c1cc(Oc2ccc3nc(Nc4ccc(Br)cc4)ncc3c2)ccn1	< 10	0.31	> 10	< 1								
CNC(=O)c1cc(Oc2ccc3nc(Nc4ccc(C(C)C)cc4)ncc3c2)ccn1	< 10	0.001	> 10	< 1								
CNC(=O)c1cc(Oc2ccc3nc(Nc4ccc(OC)cc4)ncc3c2)ccn1	< 10	0.39	> 10	< 1								
CNC(=O)c1cc(Oc2ccc3nc(Nc4ccc(Oc5ccccc5)cc4)ncc3c2)ccn1	< 10	0.6	> 10	< 1								
CNC(=O)c1cc(Oc2ccc3nc(Nc4ccc(-c5cccnc5)cc4)ncc3c2)ccn1	< 10	25	> 10	< 1								
O=C(NCCO)c1cc(Oc2ccc3nc(Nc4ccc(Br)cc4)ncc3c2)ccn1	< 10	8.6	> 10	< 1								
O=C(NCCN1CCCCC1)c1cc(Oc2ccc3nc(Nc4ccc(Br)cc4)ncc3c2)ccn1	< 10	1.3	> 10	< 1								
CNC(=O)c1cc(Oc2ccc3nc(Nc4cccc(C(C)(C)C)c4)cnc3c2)ccn1	< 10	0.025	> 10	< 1	< 1	< 1	< 1	< 1				
CNC(=O)c1cc(Oc2ccc3nc(Nc4cccc(C(C)(C)C)c4)ccc3c2)ccn1	< 10	0.026	> 10	< 1	< 1	< 1	< 1	< 1				
CNC(=O)c1cc(Oc2ccc3c(c2)nc(Nc2cccc(C(C)(C)C)c2)n3C)ccn1	< 10			< 1								

Continued, values first:

Papp A→B [1] [nm/s]	IC50 [2] [µM]	EC50 [3] [µM]	solubility [4] [µM]	IC50 [5] [µM]	IC50 [6] [µM]	IC50 [7] [µM]	IC50 [8] [µM]	bioavailability [9] [%]	Vd [10] [L/kg]	half-life [11] [h]	CL/F [12] [L/h/kg]	Structure (SMILES)
< 10	2.2	> 10	< 1									CNC(=O)c1cc(Oc2ccc3nc(Nc4ccccc4)ncc3c2)ccn1
< 10	0.66	> 10	< 1									CNC(=O)c1cc(Oc2ccc3nc(Nc4cccc(Cl)c4)ncc3c2)ccn1
< 10	0.18	> 10	< 1									CNC(=O)c1cc(Oc2ccc3nc(Nc4cccc(Br)c4)ncc3c2)ccn1
< 10	0.045	> 10	< 1	< 1	< 1	< 1	< 1					CNC(=O)c1cc(Oc2ccc3nc(Nc4cccc(C(C)(C)C)c4)ncc3c2)ccn1
< 10	0.64	> 10	< 1									CNC(=O)c1cc(Oc2ccc3nc(Nc4cccc(C(F)(F)F)c4)ncc3c2)ccn1
< 10	0.07	> 10	< 1									CNC(=O)c1cc(Oc2ccc3nc(Nc4cccc(OC(F)(F)F)c4)ncc3c2)ccn1
< 10	0.15	> 10	< 1					35	4.717	7.8	3.19	CNC(=O)c1cc(Oc2ccc3nc(Nc4cccc(C(C)C)c4)ncc3c2)ccn1
< 10	0.6	> 10	< 1									CNC(=O)c1cc(Oc2ccc3nc(Nc4ccc(F)cc4)ncc3c2)ccn1
< 10	0.067	> 10	< 1									CNC(=O)c1cc(Oc2ccc3nc(Nc4ccc(C(F)(F)F)cc4)ncc3c2)ccn1
< 10	0.08	> 10	< 1									CNC(=O)c1cc(Oc2ccc3nc(Nc4ccc(OC(F)(F)F)cc4)ncc3c2)ccn1
